Test results published in ChEMBL document CHEMBL2417464, “Design and synthesis of novel quinazoline nitrogen mustard derivatives as potential therapeutic agents for cancer” (Eur J Med Chem, 2013).
The source made the active and inactive calls. No cut-off for these calls is given here.

Tests used:
DU-145 = assay: Cytotoxicity against human DU145 cells after 72 hrs by MTT assay; assay type: functional, cell-based; conditions: DU-145, 72 h
MCF7 = assay: Cytotoxicity against human MCF7 cells after 72 hrs by MTT assay; assay type: functional, cell-based; conditions: MCF7, 72 h
A549 = assay: Cytotoxicity against human A549 cells after 72 hrs by MTT assay; assay type: functional, cell-based; conditions: A549, 72 h
[1] = Cytotoxicity against human SH-SY5Y cells after 72 hrs by MTT assay; assay type: functional, cell-based
HepG2 [2] = assay: Cytotoxicity against human HepG2 cells after 72 hrs by MTT assay; assay type: functional, cell-based; conditions: HepG2, 72 h
[3] = Cytotoxicity against human GES-1 cells after 48 hrs by MTT assay; assay type: cell-based; conditions: GES1, 48 h
HepG2 [4] = assay: Antitumor activity against human HepG2 cells transfected in nude mouse assessed as tumor growth regression at 20 mg/kg, iv administered from day 9 post-infection every other day for 7 times relative to negative control; assay type: functional
Procedure, shortened: (§1)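 HepG2 xenograft in mice, started 7–14 days after tumor cell inoculation (mice 18–22 g, tumors 140–160 mg). Dosing i.v. every other day, 7 doses, at 10 or 20 mg/kg; sorafenib and vehicle controls given the same way. Tumor dimensions recorded every two days. Growth regression expressed relative to vehicle control.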

HepG2 [5] = assay: Antitumor activity against human HepG2 cells transfected in nude mouse assessed as tumor growth regression at 10 mg/kg, iv administered from day 9 post-infection every other day for 7 times relative to negative control; assay type: functional; procedure, shortened: as §1
Mus musculus [6] = assay: Toxicity in nude mouse transfected with human HepG2 cells assessed as decrease in body weight at 20 mg/kg, iv administered from day 9 every other day for 7 times relative to negative control; assay type: organism-based; set-up: dose 20 mg/kg, route intravenous; conditions: in vivo
Procedure, shortened: (§2)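 HepG2 tumor-bearing mice (18–22 g, tumors 140–160 mg, 7–14 days post-inoculation). Dosing i.v. every other day, 7 doses, at 10 or 20 mg/kg; sorafenib and vehicle controls given identically. Body weight recorded every two days; mean change compared with vehicle group.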

HepG2 [7] = assay: Induction of apoptosis in human HepG2 cells assessed as late apoptotic cells at 6 uM after 48 hrs by Annexin V-FITC/propidium iodide staining-based flow cytometry (reference value: 2.13%); assay type: functional
HepG2 [8] = assay: Induction of apoptosis in human HepG2 cells assessed as late apoptotic cells at 4 uM after 48 hrs by Annexin V-FITC/propidium iodide staining-based flow cytometry (reference value: 2.13%); assay type: functional
HepG2 [9] = assay: Cell cycle arrest in human HepG2 cells assessed as increase in G2/M phase accumulation at 2 to 4 uM after 48 hrs by propidium iodide staining-based flow cytometry; assay type: functional
Procedure, shortened: (§3)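 HepG2 seeded 3 × 10⁵/well, 24 h, then exposed to a range of concentrations for 48 h. Cells fixed in ice-cold 70% ethanol ≥24 h, PBS-washed, RNase A treated, PI-stained 30 min at 4 °C in the dark. DNA content by flow cytometry gives G1, S, G2/M and sub-G1 fractions; mean of three independent determinations.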

HepG2 [10] = assay: Cell cycle arrest in human HepG2 cells assessed as increase in S phase accumulation after 48 hrs by propidium iodide staining-based flow cytometry; assay type: functional; procedure, shortened: as §3
Mus musculus [11] = assay: Toxicity in nude mouse transfected with human HepG2 cells assessed as change in body weight at 10 mg/kg, iv administered from day 9 every other day for 7 times relative to negative control; assay type: organism-based; set-up: dose 10 mg/kg, route intravenous; conditions: in vivo; procedure, shortened: as §2
HepG2 [12] = assay: Cell cycle arrest in human HepG2 cells assessed as increase in sub G1 phase accumulation after 48 hrs by propidium iodide staining-based flow cytometry; assay type: functional; procedure, shortened: as §3
HepG2 [13] = assay: Cell cycle arrest in human HepG2 cells assessed as decrease in G1 phase accumulation at 2 to 4 uM after 48 hrs by propidium iodide staining-based flow cytometry; assay type: functional; procedure, shortened: as §3
HepG2 [14] = assay: Cell cycle arrest in human HepG2 cells assessed as increase in G2/M phase accumulation after 48 hrs by propidium iodide staining-based flow cytometry; assay type: functional; procedure, shortened: as §3
HepG2 [15] = assay: Induction of apoptosis in human HepG2 cells after 48 hrs by Annexin V-FITC/propidium iodide staining-based flow cytometry; assay type: functional, cell-based
HepG2 [16] = assay: Induction of apoptosis in human HepG2 cells assessed as early apoptotic cells at 2 uM after 48 hrs by Annexin V-FITC/propidium iodide staining-based flow cytometry (reference value: 0.86%); assay type: functional
HepG2 [17] = assay: Induction of apoptosis in human HepG2 cells assessed as late apoptotic cells at 2 uM after 48 hrs by Annexin V-FITC/propidium iodide staining-based flow cytometry (reference value: 2.13%); assay type: functional
HepG2 [18] = assay: Induction of apoptosis in human HepG2 cells assessed as early apoptotic cells at 4 uM after 48 hrs by Annexin V-FITC/propidium iodide staining-based flow cytometry (reference value: 0.86%); assay type: functional
HepG2 [19] = assay: Induction of apoptosis in human HepG2 cells assessed as early apoptotic cells at 6 uM after 48 hrs by Annexin V-FITC/propidium iodide staining-based flow cytometry (reference value: 0.86%); assay type: functional
HepG2 [20] = assay: Cell cycle arrest in human HepG2 cells assessed as increase in S phase accumulation at 2 to 4 uM after 48 hrs by propidium iodide staining-based flow cytometry; assay type: functional; procedure, shortened: as §3

SMILES	IC50 (DU-145)	IC50 (MCF7)	IC50 (A549)	IC50 [1]	IC50 (HepG2 [2])	other results
COc1cc2ncnc(Nc3cccc(N(CCCl)CCCl)c3)c2cc1OC(C)=O	21.6 µM	39.9 µM	39.1 µM	24 µM	29.1 µM	–
CNC(=O)c1cc(Oc2ccc(NC(=O)Nc3ccc(Cl)c(C(F)(F)F)c3)cc2)ccn1 [SORAFENIB]	24.9 µM	11.3 µM	27.7 µM	19.5 µM	8.42 µM	IC50 [3]: 15.8 µM; TGI (HepG2 [4]): Active; TGI (HepG2 [5]): Active; Activity (Mus musculus [6]): Toxic
COc1cc2ncnc(Nc3cccc(N(CCCl)CCCl)c3)c2cc1OCCCN1CCOCC1	20 µM	10.5 µM	6.71 µM	8.6 µM	3.06 µM	Activity (HepG2 [7]): 57.7%; Activity (HepG2 [8]): 32.13%; Activity (HepG2 [9]): Active; Activity (HepG2 [10]): Dose-dependent effect; Activity (Mus musculus [11]): Non-toxic; Activity (HepG2 [12]): Dose-dependent effect; inhibition in vivo at 20 mg/kg (HepG2 [4]; HepG2, 216 h, read-out: TGI): 47.3%; Activity (HepG2 [13]): Active; inhibition in vivo at 10 mg/kg (HepG2 [5]; HepG2, 216 h, read-out: TGI): 26.5%; Activity (HepG2 [14]): Dose-dependent effect; Activity (HepG2 [15]): Dose-dependent effect; Activity (Mus musculus [6]): Toxic; Activity (HepG2 [16]): 4.58%; Activity (HepG2 [17]): 6.64%; Activity (HepG2 [18]): 9.26%; Activity (HepG2 [19]): 17.9%; Activity (HepG2 [20]): Active
COCCOc1cc2ncnc(Nc3ccc(N(CCCl)CCCl)cc3)c2cc1OCCOC	> 100 µM	> 100 µM	> 100 µM	13.2 µM	85 µM	–
COCCOc1cc2ncnc(Nc3cccc(N(CCCl)CCCl)c3)c2cc1OCCOC	> 100 µM	> 100 µM	77.4 µM	16.9 µM	33.5 µM	–
COc1cc2ncnc(Nc3ccc(N(CCCl)CCCl)cc3)c2cc1OCCCN1CCOCC1	16.9 µM	55 µM	27.7 µM	20.7 µM	12.2 µM	–
COc1cc2ncnc(Nc3ccc(N(CCCl)CCCl)cc3)c2cc1OC(C)=O	49.2 µM	28.9 µM	28.8 µM	17.4 µM	47.1 µM	–
COc1cc2ncnc(Nc3cccc(N(CCCl)CCCl)c3)c2cc1O	41.5 µM	67.4 µM	33 µM	21.1 µM	23.3 µM	–
COc1cc2ncnc(Nc3ccccc3N(CCCl)CCCl)c2cc1OC(C)=O	99.4 µM	57.1 µM	62.9 µM	28.2 µM	48.4 µM	–
COc1cc2ncnc(Nc3cccc(N(CCCl)CCCl)c3)c2cc1OC	> 100 µM	> 100 µM	> 100 µM	12.4 µM	17.4 µM	–
COc1cc2ncnc(Nc3ccc(N(CCCl)CCCl)cc3)c2cc1OC	> 100 µM	51.1 µM	> 100 µM	7.36 µM	29.9 µM	–
COc1cc2ncnc(Nc3ccccc3N(CCCl)CCCl)c2cc1OC	> 100 µM	89.2 µM	81.5 µM	22.6 µM	77.2 µM	–
COCCOc1cc2ncnc(Nc3ccccc3N(CCCl)CCCl)c2cc1OCCOC	> 100 µM	97.7 µM	33.1 µM	45.8 µM	11.3 µM	–
COc1cc2ncnc(Nc3ccc(N(CCCl)CCCl)cc3)c2cc1O	75.2 µM	41.9 µM	53.4 µM	43.9 µM	46.7 µM	–
